Laboratory results from ChEMBL document CHEMBL1156595, “Studies on the antifungal properties of N-thiolated beta-lactams” (2008).
Converted amounts (≈) assume the structure as drawn. Values belong to the molecule of their own block, whether it stands above or below them. The source made the active and inactive calls. The rule behind the calls is not given here.

Assays:
Candida albicans [1] = test: Antifungal activity against Candida albicans ATCC 2091 assessed as growth inhibition zone at 50 ug after 24 hrs by Kirby-Bauer agar diffusion assay; type: functional; settings: ATCC 2091, 24 h, read-out: IZ
Outline: (§1)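 Disk diffusion on yeast nitrogen base agar, swabbed with a McFarland 0.5 suspension in saline. 6 mm cellulose disks carried 10 µL of a 5 mg/mL CH2Cl2 stock (50 ug per disk), air-dried, three disks per plate. Plates were sealed and incubated 24 h at 37°C. Cleared inhibition zones were measured and averaged over triplicates.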

Candida tropicalis [2] = test: Antifungal activity against Candida tropicalis clinical isolate assessed as growth inhibition zone at 50 ug after 24 hrs by Kirby-Bauer agar diffusion assay; type: functional; settings: read-out: IZ; outline: as §1
Nakaseomyces glabratus [3] = test: Antifungal activity against Candida glabrata ATCC 15126 assessed as growth inhibition zone at 50 ug after 24 hrs by Kirby-Bauer agar diffusion assay; type: functional; settings: ATCC 15126, 24 h, read-out: IZ; outline: as §1
Kluyveromyces marxianus [4] = test: Antifungal activity against Candida kefyr ATCC 20409 assessed as growth inhibition zone at 50 ug after 24 hrs by Kirby-Bauer agar diffusion assay; type: functional; settings: ATCC 20409, 24 h, read-out: IZ; outline: as §1
Pichia kudriavzevii = test: Antifungal activity against Candida krusei ATCC 14243 assessed as growth inhibition zone at 50 ug after 24hrs by Kirby-Bauer agar diffusion assay; type: functional; settings: ATCC 14243, 24 h, read-out: IZ; outline: as §1
Clavispora lusitaniae [5] = test: Antifungal activity against Candida lusitaniae ATCC 34449 assessed as growth inhibition zone at 50 ug after 24 by Kirby-Bauer agar diffusion assay; type: functional; settings: read-out: IZ; outline: as §1
Candida parapsilosis [6] = test: Antifungal activity against Candida parapsilosis ATCC 22019 assessed as growth inhibition zone at 50 ug after 24 hrs by Kirby-Bauer agar diffusion assay; type: functional; settings: Lodderomyces parapsilosis, ATCC 22019, 24 h; read-out: IZ; outline: as §1
Cyberlindnera jadinii [7] = test: Antifungal activity against Candida utilis ATCC 29950 assessed as growth inhibition zone at 50 ug after 24 by Kirby-Bauer agar diffusion assay; type: functional; settings: Williopsis jadinii, read-out: IZ; outline: as §1
Candida albicans [8] = test: Antifungal activity against Candida albicans ATCC 2091 after 24 hrs by NCCLS M27-A2 method; type: functional; settings: ATCC 2091, 24 h
Outline: (§2)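 Broth dilution in yeast nitrogen broth. Lactam from a 1 mg/mL DMSO stock was serially diluted down to 0.125 ug/mL. Each tube got 1 uL of a 10^6 CFU/mL inoculum in sterile NaCl. Incubation was 24 or 48 h at 26°C or 37°C depending on strain. Growth was read by optical density. MIC was the lowest concentration inhibiting all growth, averaged over triplicates.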

Candida tropicalis [9] = test: Antifungal activity against Candida tropicalis clinical isolate after 24 hrs by NCCLS M27-A2 method; type: functional; outline: as §2
Nakaseomyces glabratus [10] = test: Antifungal activity against Candida glabrata ATCC 15126 after 24 hrs by NCCLS M27-A2 method; type: functional; settings: ATCC 15126, 24 h; outline: as §2
Kluyveromyces marxianus [11] = test: Antifungal activity against Candida kefyr ATCC 20409 after 24 hrs by NCCLS M27-A2 method; type: functional; settings: ATCC 20409, 24 h; outline: as §2
Clavispora lusitaniae [12] = test: Antifungal activity against Candida lusitaniae ATCC 34449 after 24 hrs by NCCLS M27-A2 method; type: functional; settings: ATCC 34449, 24 h; outline: as §2
Candida parapsilosis [13] = test: Antifungal activity against Candida parapsilosis ATCC 22019 after 24 hrs by NCCLS M27-A2 method; type: functional; settings: Lodderomyces parapsilosis, ATCC 22019, 24 h; outline: as §2
Cyberlindnera jadinii [14] = test: Antifungal activity against Candida utilis ATCC 29950 after 24 hrs by NCCLS M27-A2 method; type: functional; settings: Williopsis jadinii, ATCC 29950, 24 h; outline: as §2
Candida albicans [15] = test: Antifungal activity against Candida albicans ATCC 2091 after 48 hrs by NCCLS M27-A2 method; type: functional; settings: ATCC 2091, 48 h; outline: as §2
Candida tropicalis [16] = test: Antifungal activity against Candida tropicalis clinical isolate after 48 hrs by NCCLS M27-A2 method; type: functional; outline: as §2
Nakaseomyces glabratus [17] = test: Antifungal activity against Candida glabrata ATCC 15126 after 48 hrs by NCCLS M27-A2 method; type: functional; settings: ATCC 15126, 48 h; outline: as §2
Kluyveromyces marxianus [18] = test: Antifungal activity against Candida kefyr ATCC 20409 after 48 hrs by NCCLS M27-A2 method; type: functional; settings: ATCC 20409, 48 h; outline: as §2
Clavispora lusitaniae [19] = test: Antifungal activity against Candida lusitaniae ATCC 34449 after 48 hrs by NCCLS M27-A2 method; type: functional; settings: ATCC 34449, 48 h; outline: as §2
Candida parapsilosis [20] = test: Antifungal activity against Candida parapsilosis ATCC 22019 after 48 hrs by NCCLS M27-A2 method; type: functional; settings: Lodderomyces parapsilosis, ATCC 22019, 48 h; outline: as §2
Cyberlindnera jadinii [21] = test: Antifungal activity against Candida utilis ATCC 29950 after 48 hrs by NCCLS M27-A2 method; type: functional; settings: Williopsis jadinii, ATCC 29950, 48 h; outline: as §2
Saccharomyces cerevisiae = test: Antifungal activity against Saccharomyces cerevisiae in YM agar by agar dilution method; type: functional
Outline: (§3)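 Agar dilution MIC, run per NCCLS guidance. Medium was potato dextrose agar for A. niger and YM agar for S. cerevisiae.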

Aspergillus niger = test: Antifungal activity against Aspergillus niger in potato dextrose agar by agar dilution method; type: functional; outline: as §3
Candida albicans [22] = test: Antifungal activity against Candida albicans ATCC 2091 assessed as degradation of intracellular membrane at <5 ug/ml after 4 hrs by transmission electron microscopy; type: functional, organism-based
Candida albicans [23] = test: Antifungal activity against Candida albicans ATCC 2091 by […]; type: functional
Outline: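 Tube broth dilution in yeast nitrogen broth. Lactam was added from a 1 mg/mL DMSO stock and serially diluted down to 0.125 ug/mL in broth. Each tube was inoculated with 1 uL of a 10^6 CFU/mL fungal suspension in sterile NaCl and incubated 24 or 48 h at 26°C or 37°C, depending on strain. Growth was read by optical density. MIC is the lowest concentration inhibiting all growth, averaged over triplicates.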

- MIC (Candida albicans [8]): < 5 µg/mL
- MIC (Candida tropicalis [9]): 10 µg/mL (≈ 38.8 µM)
- MIC (Nakaseomyces glabratus [10]): 10 µg/mL (≈ 38.8 µM)
- MIC (Kluyveromyces marxianus [11]): 10 µg/mL (≈ 38.8 µM)
- MIC (Clavispora lusitaniae [12]): 10 µg/mL (≈ 38.8 µM)
- MIC (Candida parapsilosis [13]): < 5 µg/mL
- MIC (Cyberlindnera jadinii [14]): 10 µg/mL (≈ 38.8 µM)
- MIC (Candida albicans [15]): < 5 µg/mL
- MIC (Candida tropicalis [16]): 30 µg/mL (≈ 116 µM)
- MIC (Nakaseomyces glabratus [17]): 10 µg/mL (≈ 38.8 µM)
- MIC (Kluyveromyces marxianus [18]): 35 µg/mL (≈ 136 µM)
- MIC (Clavispora lusitaniae [19]): 15 µg/mL (≈ 58.2 µM)
- MIC (Candida parapsilosis [20]): < 5 µg/mL
- MIC (Cyberlindnera jadinii [21]): 15 µg/mL (≈ 58.2 µM)
- MIC (Saccharomyces cerevisiae): 32 µg/mL (≈ 124 µM)
- MIC (Aspergillus niger): 16 µg/mL (≈ 62.1 µM)
Structure (SMILES): CO[C@H]1C(=O)N(SC)[C@H]1c1ccccc1Cl
- zone of inhibition at 50 µg/disc (Candida albicans [1]): 23 mm
- zone of inhibition at 50 µg/disc (Candida tropicalis [2]): 21 mm
- zone of inhibition at 50 µg/disc (Nakaseomyces glabratus [3]): 25 mm
- zone of inhibition at 50 µg/disc (Kluyveromyces marxianus [4]): 17 mm
- zone of inhibition at 50 µg/disc (Pichia kudriavzevii): 0 mm
- zone of inhibition at 50 µg/disc (Clavispora lusitaniae [5]): 20 mm
- zone of inhibition at 50 µg/disc (Candida parapsilosis [6]): 33 mm
- zone of inhibition at 50 µg/disc (Cyberlindnera jadinii [7]): 22 mm
- Activity (Candida albicans [22]): Active

Structure (SMILES): Clc1ccccc1C(c1ccccc1)(c1ccccc1)n1ccnc1 [CLOTRIMAZOLE]
- MIC (Candida albicans [23]): 2 µg/mL (≈ 5.8 µM)
